Test [1] has as its target T1, Peroxisome proliferator-activated receptor alpha (Homo sapiens) (UniProt Q07869).
T1 sequence (whole entry): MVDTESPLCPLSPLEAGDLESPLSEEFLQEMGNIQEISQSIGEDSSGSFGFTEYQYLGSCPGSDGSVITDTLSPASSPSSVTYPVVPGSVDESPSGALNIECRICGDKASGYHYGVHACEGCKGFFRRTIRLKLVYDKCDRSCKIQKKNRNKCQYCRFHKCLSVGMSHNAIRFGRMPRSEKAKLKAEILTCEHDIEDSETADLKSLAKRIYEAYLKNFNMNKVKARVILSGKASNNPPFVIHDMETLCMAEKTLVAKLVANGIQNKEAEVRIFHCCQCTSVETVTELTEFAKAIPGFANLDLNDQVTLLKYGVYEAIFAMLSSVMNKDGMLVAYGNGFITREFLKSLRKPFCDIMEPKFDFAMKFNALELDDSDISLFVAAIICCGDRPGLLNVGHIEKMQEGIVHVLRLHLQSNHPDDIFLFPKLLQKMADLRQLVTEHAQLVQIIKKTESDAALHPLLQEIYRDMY
The test is described as follows: Compound was tested for activation of peroxisome proliferator-activated receptor alpha activity at 50 uM concentration by transactivation assay. The essentials: (§1)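 Cell-based PPAR transactivation assay, with receptor activity expressed as fold activation. Each compound was tested at a single concentration, which differed between the PPARα and PPARγ arms.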

The target in test [2] is T2, Peroxisome proliferator-activated receptor gamma (Homo sapiens) (UniProt P37231).
T2 sequence (whole entry): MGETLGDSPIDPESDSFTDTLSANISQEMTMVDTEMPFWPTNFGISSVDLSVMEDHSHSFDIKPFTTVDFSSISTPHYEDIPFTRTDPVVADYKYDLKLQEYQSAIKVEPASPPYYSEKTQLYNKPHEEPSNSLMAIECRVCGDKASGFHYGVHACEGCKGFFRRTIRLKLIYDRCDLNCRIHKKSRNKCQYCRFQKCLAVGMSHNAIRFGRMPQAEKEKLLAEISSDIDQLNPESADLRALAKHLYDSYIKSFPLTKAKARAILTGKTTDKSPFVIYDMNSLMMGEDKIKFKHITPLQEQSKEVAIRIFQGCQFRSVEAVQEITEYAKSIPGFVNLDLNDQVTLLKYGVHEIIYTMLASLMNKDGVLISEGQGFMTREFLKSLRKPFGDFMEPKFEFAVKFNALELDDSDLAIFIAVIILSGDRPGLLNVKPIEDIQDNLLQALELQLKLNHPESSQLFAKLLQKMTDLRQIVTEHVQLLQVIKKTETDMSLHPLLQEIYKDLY
In words: Compound was tested for activation of peroxisome proliferator-activated receptor gamma activity at 1 uM concentration by transactivation assay. The essentials: as §1

The subject of test [3] is Mus musculus. The test is described as follows: Percentage reduction of triglyceride (TG) in db/db mice at 3 mg/kg; No effect. Also noted: dose 3 mg/kg. In kind it is functional, organism-based. The essentials: (§2)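 db/db mice were dosed orally at 3 mg/kg for 6 days. Plasma glucose and triglyceride were then measured, and each value is the percentage reduction.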
The subject of test [4] is Mus musculus. In words: Percentage reduction of plasma glucose (PG) in db/db mice at 3 mg/kg; No effect. In kind it is functional, organism-based. Set-up: dose 3 mg/kg. A digest of the protocol:
as §2

Test [5] has as its system Mus musculus. The test is described as follows: Percentage reduction of triglyceride (TG) in db/db mice at 3 mg/kg. In kind it is functional. A digest of the protocol: as §2
Test [6] deals with Mus musculus. In words: Percentage reduction of plasma glucose (PG) in db/db mice at 3 mg/kg. It is filed as functional. A digest of the protocol:
as §2

Active and inactive are the calls of the source. The rule behind the calls is not given here.

Regarding `CCOC(Cc1ccc(OCCN2C(=O)COc3ccsc32)c(OC)c1)C(=O)O` (stereo not given), the Activity in test [1] was found to be 0.5; in test [2] it was 1.2. Besides, the Reduction entry with Mus musculus [3] and with Mus musculus [4] was “inactive” throughout.

Turning to `CCOC(Cc1ccc(OCCN2C(=O)COc3ccsc32)c(Br)c1)C(=O)O` (stereo not given), the Activity in test [1] is 8; in test [2] it was 1.2. Further, the Reduction in the test on Mus musculus [5] amounted to 62%. Besides, in the test with Mus musculus [4], the Reduction result is “inactive”.

As for `CCOC(Cc1ccc(OCCN2C(=O)COc3ccsc32)c(C)c1)C(=O)O` (stereo not given), the results for the Activity in test [1] and in test [2] were 1.5 and 18, respectively. The Reduction came to 19% in the test on Mus musculus [5] and 52% in the test with Mus musculus [6].

For the compound `O=C(O)Cc1ccc(OCCN2C(=O)COc3ccsc32)c(Br)c1`, the figures for the Activity in test [1] and in test [2] were 1.3 and 8, respectively. Further, the values for the Reduction in the test on Mus musculus [5] and in the test on Mus musculus [6] were 14% and 21%, respectively.

`CCOC(Cc1ccc(OCCN2C(=O)COc3ccsc32)cc1)C(=O)O` (stereo not given): the Activity in test [1] was 8; in test [2], 16. The Reduction turned out to be 56% in the test on Mus musculus [5] and 47% in the test on Mus musculus [6].

As for `O=C(O)Cc1ccc(OCCCN2C(=O)COc3ccsc32)cc1`, the values for the Activity in test [1] and in test [2] were 0.5 and 5, respectively. In the test with Mus musculus [3], the Reduction entry is “inactive”. In addition, the Reduction in the test on Mus musculus [6] worked out at 14%.

With `CCOC(Cc1cc(Br)c(OCCN2C(=O)COc3ccsc32)c(Br)c1)C(=O)O` (stereo not given), the Activity in test [1] is 5; in test [2] it was 1.6. This compound yielded a Reduction in the test with Mus musculus [5] of 48%. In addition, the Reduction entry in the test with Mus musculus [4] was “inactive”.

For the compound `CCOC(Cc1ccc(OCCN2C(=O)COc3ccsc32)c(Cl)c1)C(=O)O` (stereo not given), the Activity in test [1] came to 2.5; in test [2], 7. Also, the results for the Reduction in the test with Mus musculus [5] and in the test on Mus musculus [6] were 27% and 21%, respectively.

For `O=C(O)Cc1cc(Br)c(OCCN2C(=O)COc3ccsc32)c(Br)c1`, the Activity in test [1] was found to be 2; in test [2], 15. Besides, the Reduction in the test on Mus musculus [5] is recorded as 15%; in the test on Mus musculus [6], 43%.

For the compound `O=C(O)Cc1ccc(OCCN2C(=O)COc3ccsc32)cc1`, the Activity in test [1] is 5; in test [2] it was 14. Further, the Reduction with Mus musculus [5] was determined as 43%; in the test on Mus musculus [6] it was 39%.
